Measurements collected from several papers.
Protocols differ between the studies behind these lines.
Target: Dual specificity protein kinase TTK (TTK, Homo sapiens, UniProt P33981)
One construct used (P33981 1-857): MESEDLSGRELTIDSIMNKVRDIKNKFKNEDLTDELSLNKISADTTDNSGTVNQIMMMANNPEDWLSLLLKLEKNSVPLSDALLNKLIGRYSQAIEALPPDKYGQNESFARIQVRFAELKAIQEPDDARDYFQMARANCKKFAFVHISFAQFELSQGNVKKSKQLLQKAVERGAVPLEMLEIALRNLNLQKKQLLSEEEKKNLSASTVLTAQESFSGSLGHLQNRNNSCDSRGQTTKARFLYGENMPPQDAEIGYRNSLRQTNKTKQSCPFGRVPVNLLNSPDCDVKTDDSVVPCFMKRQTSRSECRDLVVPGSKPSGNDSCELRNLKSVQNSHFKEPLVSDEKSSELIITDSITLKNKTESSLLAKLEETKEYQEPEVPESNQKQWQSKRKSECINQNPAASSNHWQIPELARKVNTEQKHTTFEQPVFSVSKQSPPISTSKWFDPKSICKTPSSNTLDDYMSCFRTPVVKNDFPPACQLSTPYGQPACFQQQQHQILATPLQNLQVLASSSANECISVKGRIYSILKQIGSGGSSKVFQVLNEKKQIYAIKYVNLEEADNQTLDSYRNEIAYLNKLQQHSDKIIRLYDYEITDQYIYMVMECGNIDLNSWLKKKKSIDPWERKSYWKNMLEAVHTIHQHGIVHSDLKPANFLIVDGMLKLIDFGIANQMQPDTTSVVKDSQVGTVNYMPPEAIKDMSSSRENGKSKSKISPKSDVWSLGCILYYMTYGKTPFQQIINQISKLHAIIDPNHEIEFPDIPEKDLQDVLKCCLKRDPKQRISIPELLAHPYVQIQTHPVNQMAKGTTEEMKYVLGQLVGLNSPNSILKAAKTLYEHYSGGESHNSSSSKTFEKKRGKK

The remaining binding of `O=C(NC[C@@H]1[C@H]2CN(C(=O)OCc3cc(C(F)(F)F)cc(C(F)(F)F)c3)C[C@@H]12)c1ccc2[nH]nnc2c1` is reported as 91% (cell-free assay, competition with immobilised ligand; 1 µM).
With `CC(C)(C)c1nc(-c2cccc(NS(=O)(=O)c3c(F)cccc3F)c2F)c(-c2ccnc(N)n2)s1` the remaining activity was 92% (enzyme activity, inhibitor, radiometric; 1 µM).
With `Cc1ccc(C(=O)NCc2ccsc2)cc1C#Cc1cn(C(C)C)c2ncnc(N)c12` the activity vs control was 93% (enzyme activity, inhibitor; 1 µM).
The ΔTm of `CCN1CCC2(CC1)NC(=O)c1c(c3ccc(Cl)c(Cl)c3n1C)C2C#N` (racemic) is reported as 0.6 °C (thermal stability, DSF; 10 µM).
For `Cc1c[nH]c2nccc(Oc3c(F)cc(Nc4cc(Cl)nc(N)n4)cc3F)c12`, the remaining binding was 96% (cell-free assay, competition with immobilised ligand; 0.1 µM).
`O=C1Nc2ccc(Cl)cc2C1=Cc1cc(Cl)c(O)c(Cl)c1` has a remaining signal of 84.4% (cell-free assay; 0.5 µM).
With `CCCOc1ccc([C@H]2[C@H](C(=O)O)[C@@H](c3ccc4c(c3)OCO4)CN2CC(=O)Nc2c(CC)cccc2CC)cc1` the remaining binding was 94% (cell-free assay, competition with immobilised ligand; 1 µM).
With `COc1cc(Nc2cnc(C#N)c(O[C@H](C)CN(C)C)n2)ncc1-c1cnn(C)c1` the remaining activity was 81% (enzyme activity, inhibitor, radiometric; 1 µM).
`FC(F)(F)Oc1cccc(-c2cnc3ccc(-c4ccncc4)nn23)c1` has an activity vs control of 70% (enzyme activity, inhibitor, radiometric; 1 µM).
`Cn1c2c(c3ccc(Cl)c(Cl)c31)C(C#N)C1(CCNCC1)NC2=O` (racemic) has a ΔTm of 0.7 °C (thermal stability, DSF; 10 µM).
For `Cc1ccc(C(=O)Nc2ccc(CN3CCN(C)CC3)c(C(F)(F)F)c2)cc1C#Cc1cnc2cccnn12`, the remaining activity was 77% (enzyme activity; 23.5 nM).
For `CN1CC(Oc2cnc(C#N)cc2-c2ccn3nc(NC(=O)C4CC4)cc3c2)C1`, the inhibition was 12% (enzyme activity, inhibitor; 1 µM).
`Oc1cccc(-c2nc(N3CCOCC3)c3oc4ncccc4c3n2)c1` gave a remaining activity of 66% (enzyme activity, inhibitor; 10 µM).
With `CC(C)(O)[C@H]1CC[C@H](Nc2ccc3ncc(-c4cccc(C(F)(F)F)c4)n3n2)CC1` the remaining activity was 79.8% (enzyme activity, inhibitor; 1 µM).
With `Cc1ccc(NC(=O)c2ccc(CN3CCN(C)CC3)cc2)cc1Nc1nc(-c2cccnc2)cs1` the remaining signal was 112% (cell-free assay; 0.5 µM).
`FC(F)(F)c1ccc2c(c1)nc(-c1cccnc1)n2C1CC1` gave a remaining binding of 100% (cell-free assay, competition with immobilised ligand; 1 µM).
`N#CCCc1ccc2c(c1)-c1[nH]c3ccc([N+](=O)[O-])cc3c1CC(=O)N2` gave a remaining signal of 71.7% (cell-free assay; 0.5 µM).
`Cn1c2c(c3ccc(Cl)c(Cl)c31)C(C#N)C1(CCCCC1)NC2=O` (racemic) gave a ΔTm of 0.7 °C (thermal stability, DSF; 10 µM).
`CN(C(=O)c1ccccc1)c1cc(N(C)c2ccc3c(c2)CCc2ccc(C(=O)NCCN4CCOCC4)cc2C3=O)ccc1F` gave a remaining binding of 87% (cell-free assay, competition with immobilised ligand; 1 µM).
`Nc1nc(Nc2ccc(S(N)(=O)=O)cc2)nn1C(=O)c1c(F)cccc1F` gave a remaining signal of 77.5% (cell-free assay; 0.5 µM).
`Cn1c2c(Cl)c(Cl)ccc2c2cn[nH]c(=O)c21` has a ΔTm of 0.6 °C (thermal stability, DSF; 10 µM).
`CCS(=O)(=O)c1cc2cc(C[C@](O)(CC(C)(C)c3ccc(F)cc3C(N)=O)C(F)(F)F)[nH]c2cn1` gave a remaining binding of 99% (cell-free assay, competition with immobilised ligand; 1 µM).
